From ChEMBL document CHEMBL1133729, “Design, synthesis, and structure-activity relationships of phthalimide-phenylpiperazines: a novel series of potent and selective alpha(1)(a)-adrenergic receptor antagonists” (J Med Chem, 2000)

Legend:
[1] = target: T1, 5-hydroxytryptamine receptor 7 (Homo sapiens, UniProt P34969); assay: Compound at 1 uM was tested for the inhibition of radioligand [3H]LSD binding to recombinant human 5-hydroxytryptamine 7 receptor
In short: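 Human 5-HT7 expressed in CHO cells; [3H]LSD, 120 min at 37 °C, pH 7.4 Tris-HCl/NaCl/EDTA; 5 μM 5-HT for nonspecific binding. Compound at 1 μM, duplicate determinations of percent inhibition; filtration, scintillation counting.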

[2] = target: T2, Dihydropyridine-sensitive L-type Ca2+ channel (Rattus norvegicus, UniProt P22002+P27732+Q02485); assay: Inhibition of [3H]nitrendipine binding to Dihydropyridine-sensitive L-type [Ca2+] channel in rat cerebral cortex at 1 uM; type: tissue-based; settings: probe [3H]nitrendipine
In short: (§1)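 Rat cerebral cortex membranes as source of dihydropyridine-sensitive L-type Ca2+ channels; [3H]nitrendipine, 25 °C for 90 min, pH 7.4 Tris-HCl/NaCl/EDTA; 1 μM nifedipine for nonspecific binding. Percent inhibition at the single compound concentration given in each line; filtration, scintillation counting.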

[3] = target: Serotonin 1 (5-HT1) receptor (Rattus norvegicus) (UniProt P28564+P30940+P19327+P28565); assay: Compound at 1 uM was tested for the inhibition of radioligand [3H]5-HT binding to 5-hydroxytryptamine 1 receptor in rat cerebral cortex; type: tissue-based
In short: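 Rat cerebral cortex membranes; [3H]5-HT, 10 min at 37 °C, Tris-HCl/NaCl/EDTA buffer pH 7.4; 10 μM 5-HT for nonspecific binding. Filtered, washed three to four times, scintillation counted. Percent inhibition at 1 μM test compound, in duplicate.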

[4] = target: phenylalkylamine-sensitive L-type Ca2+ channel (Rattus norvegicus, UniProt P22002+P27732+Q02485); assay: Inhibition of [3H]nitrendipine binding to phenylalkylamine-sensitive [Ca2+] L-type channels in rat cerebral cortex at 1 uM; type: tissue-based; settings: probe [3H]nitrendipine
Rattus norvegicus [5] = species: Rattus norvegicus; assay: Antagonist dissociation equilibrium constant was tested against rat prosta contraction; type: functional
In short: (§2)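 Isolated Long Evans male rat (275 ± 25 g) abdominal aortic strips (3-4 mm wide) or prostate strips (8-10 mm x 1-2 mm), 2 g resting tension, modified Krebs at 37 °C, 95% O2/5% CO2, pH 7.4, 60 min equilibration; isometric tension.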

Rattus norvegicus [6] = species: Rattus norvegicus; assay: Antagonist dissociation equilibrium constant was tested against rat aorta contraction; type: functional; in short: as §2
[7] = Ratio of rat aorta KB to rat prostate KB; type: functional
In short: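 Long Evans male rats (275 ± 25 g); aortic and prostate strips at 2 g resting tension in modified Krebs, 37 °C, 95% O2/5% CO2, pH 7.4, isometric recording. Cumulative NE curves (0.001–100 μM), repeated after 5 min with one of three antagonist concentrations. KB = [B]/(CR − 1) from EC50 shifts; value is aorta KB divided by prostate KB.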

[8] = target: Alpha-2B adrenergic receptor (Rattus norvegicus, UniProt P19328); assay: Binding affinity towards rat alpha-2B adrenergic receptor was determined using [3H]yohimbine as radioligand
Alpha-2B adrenergic receptor, sequence (P19328 whole entry): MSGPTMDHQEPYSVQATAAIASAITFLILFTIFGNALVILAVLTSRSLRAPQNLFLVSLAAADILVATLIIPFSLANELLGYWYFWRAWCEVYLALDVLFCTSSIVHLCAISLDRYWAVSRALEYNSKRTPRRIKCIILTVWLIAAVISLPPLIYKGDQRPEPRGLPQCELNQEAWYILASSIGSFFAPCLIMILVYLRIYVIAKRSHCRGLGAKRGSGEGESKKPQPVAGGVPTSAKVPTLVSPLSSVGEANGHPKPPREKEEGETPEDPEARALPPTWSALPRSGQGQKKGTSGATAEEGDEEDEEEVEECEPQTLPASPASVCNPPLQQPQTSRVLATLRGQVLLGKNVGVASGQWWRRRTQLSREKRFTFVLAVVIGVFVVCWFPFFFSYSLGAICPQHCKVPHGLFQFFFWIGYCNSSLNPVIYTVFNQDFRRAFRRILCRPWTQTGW
In short: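 Membranes from rat kidney cortex; [3H]yohimbine binding at 25 °C for 30 min in 50 mM Tris-HCl, 150 mM NaCl, 5 mM EDTA, pH 7.4. Nonspecific binding defined with 10 μM phentolamine. Filtration, washes, scintillation counting. IC50 from nonlinear regression, Ki by Cheng–Prusoff, mean ± SEM of three independent experiments.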

[9] = target: T2, Dihydropyridine-sensitive L-type Ca2+ channel; assay: Inhibition of [3H]nitrendipine binding to Dihydropyridine-sensitive L-type [Ca2+] channel in rat cerebral cortex at 10 uM; type: tissue-based; settings: probe [3H]nitrendipine; in short: as §1
D(2) dopamine receptor [10] = target: T3, D(2) dopamine receptor (Homo sapiens, UniProt P14416); assay: Binding affinity towards recombinant human Dopamine receptor D2S was determined using [3H]spiperone as radioligand
T3 sequence (P14416 whole entry): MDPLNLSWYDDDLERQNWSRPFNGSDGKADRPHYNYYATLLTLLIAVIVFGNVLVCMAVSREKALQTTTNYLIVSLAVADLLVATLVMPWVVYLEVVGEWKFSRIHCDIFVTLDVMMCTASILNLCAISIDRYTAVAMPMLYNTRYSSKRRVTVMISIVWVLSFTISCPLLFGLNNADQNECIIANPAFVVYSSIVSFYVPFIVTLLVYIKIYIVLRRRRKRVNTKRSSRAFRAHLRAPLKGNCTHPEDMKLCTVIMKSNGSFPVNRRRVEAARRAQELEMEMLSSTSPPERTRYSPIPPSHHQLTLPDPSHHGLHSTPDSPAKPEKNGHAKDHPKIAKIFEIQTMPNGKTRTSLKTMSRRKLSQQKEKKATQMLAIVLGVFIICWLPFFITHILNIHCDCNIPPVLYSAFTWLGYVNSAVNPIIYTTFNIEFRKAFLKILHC
In short: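 Recombinant human D2S in CHO cell membranes; [3H]spiperone incubated 120 min at 37 °C, buffer 50 mM Tris-HCl, 150 mM NaCl, 5 mM EDTA, pH 7.4; nonspecific with 10 μM haloperidol. Filtered, counted by scintillation. Ki via Cheng–Prusoff from fitted IC50, mean ± SEM of three experiments.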

D(2) dopamine receptor [11] = target: T3, D(2) dopamine receptor; assay: Binding affinity towards recombinant human Dopamine receptor D2L was determined using [3H]spiperone as radioligand
In short: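 CHO-expressed human D2L membranes; [3H]spiperone, 25 °C for 120 min, pH 7.4 Tris-HCl/NaCl/EDTA buffer; haloperidol (10 μM) for nonspecific binding. Filtration, scintillation counting. IC50 by nonlinear least squares fitting; Ki by Cheng–Prusoff; mean ± SEM, three independent experiments.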

D(3) dopamine receptor = D(3) dopamine receptor (Homo sapiens, UniProt P35462); assay: Binding affinity towards recombinant human Dopamine receptor D3 was determined using [3H]spiperone as radioligand
D(3) dopamine receptor, sequence (P35462 whole entry): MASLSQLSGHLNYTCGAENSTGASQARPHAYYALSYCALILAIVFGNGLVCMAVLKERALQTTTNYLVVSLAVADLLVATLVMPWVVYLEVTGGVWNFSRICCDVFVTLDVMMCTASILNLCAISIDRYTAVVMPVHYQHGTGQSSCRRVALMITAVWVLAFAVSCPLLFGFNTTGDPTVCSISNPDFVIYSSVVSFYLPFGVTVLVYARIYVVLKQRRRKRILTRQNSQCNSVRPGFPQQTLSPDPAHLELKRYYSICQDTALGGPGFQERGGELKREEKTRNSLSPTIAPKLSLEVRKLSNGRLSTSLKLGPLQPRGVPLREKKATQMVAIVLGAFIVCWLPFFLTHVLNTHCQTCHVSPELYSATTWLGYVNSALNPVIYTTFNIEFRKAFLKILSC

[12] = target: Voltage-gated L-type calcium channel (Rattus norvegicus, UniProt P22002+Q02485+P27732); assay: Inhibition of [3H]nitrendipine binding to phenylalkylamine-sensitive [Ca2+] L-type channels in rat cerebral cortex; type: tissue-based
[13] = target: T1, 5-hydroxytryptamine receptor 7; assay: Binding affinity towards recombinant human 5-hydroxytryptamine 7 receptor was determined using [3H]LSD as radioligand
In short: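 Membranes were from CHO cells expressing recombinant human 5-HT7. [3H]LSD binding was run for 120 min at 37 °C in 50 mM Tris-HCl, 150 mM NaCl, 5 mM EDTA, pH 7.4, with nonspecific binding set by 5 μM 5-HT. Filtration and scintillation counting followed. Ki came from IC50 by Cheng–Prusoff, mean ± SEM of three experiments.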

[14] = target: Serotonin 1 (5-HT1) receptor (Rattus norvegicus, UniProt P28564+P30940+P19327+P28565); assay: Binding affinity towards 5-hydroxytryptamine 1 receptor was determined in rat cerebral cortex using [3H]5-HT as radioligand; type: tissue-based
In short: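 Rat cerebral cortex membranes incubated with [3H]5-HT for 10 min at 37 °C in 50 mM Tris-HCl, 150 mM NaCl, 5 mM EDTA, pH 7.4. Nonspecific binding defined with 10 μM 5-HT. Filtration, then liquid scintillation counting. Ki derived from IC50 by Cheng–Prusoff; mean of three independent experiments.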

[15] = target: Alpha-2A adrenergic receptor (Homo sapiens, UniProt P08913); assay: Binding affinity towards recombinant human alpha-2A adrenergic receptor was determined using [3H]MK-912 as radioligand
Alpha-2A adrenergic receptor, sequence (P08913 whole entry): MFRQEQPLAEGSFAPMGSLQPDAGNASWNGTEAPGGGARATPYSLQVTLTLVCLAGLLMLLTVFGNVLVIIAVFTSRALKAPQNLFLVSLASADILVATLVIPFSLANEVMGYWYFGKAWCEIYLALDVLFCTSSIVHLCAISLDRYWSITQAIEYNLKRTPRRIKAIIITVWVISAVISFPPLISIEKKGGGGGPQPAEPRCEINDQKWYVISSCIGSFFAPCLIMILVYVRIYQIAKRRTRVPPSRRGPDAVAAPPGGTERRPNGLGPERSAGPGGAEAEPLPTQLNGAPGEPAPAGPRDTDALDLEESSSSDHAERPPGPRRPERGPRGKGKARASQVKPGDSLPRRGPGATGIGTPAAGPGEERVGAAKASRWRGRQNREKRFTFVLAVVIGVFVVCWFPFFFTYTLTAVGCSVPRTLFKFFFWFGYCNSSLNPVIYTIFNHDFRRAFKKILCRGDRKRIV
In short: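 Membranes from CHO cells expressing recombinant human α2a receptor; competition with [3H]MK912, 60 min at 25 °C, in 50 mM Tris-HCl/150 mM NaCl/5 mM EDTA pH 7.4. Nonspecific binding defined with 10 μM WB4101. Filtration, washing, scintillation counting. IC50 by nonlinear regression, Ki via Cheng–Prusoff; mean ± SEM of three independent experiments.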

Rattus norvegicus [16] = species: Rattus norvegicus; assay: Displacement of [3H]-idazoxan from imidazoline receptor I-2 of rat cerebral cortex; type: tissue-based; settings: concentration not given here
In short: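 Rat cerebral cortex membranes; [3H]idazoxan at 25 °C for 30 min in 50 mM Tris-HCl, 150 mM NaCl, 5 mM EDTA, pH 7.4; nonspecific binding with 1 μM idazoxan. Filtered, washed three to four times, scintillation counted; duplicate determinations.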

[17] = target: Histamine H1 receptor (Cavia porcellus) (UniProt P31389); assay: Compound at 1 uM was tested for the inhibition of radioligand [3H]pyrilamine binding to peripheral histamine H1 receptor in guinea pig lung
Histamine H1 receptor (Cavia porcellus), sequence (P31389 whole entry): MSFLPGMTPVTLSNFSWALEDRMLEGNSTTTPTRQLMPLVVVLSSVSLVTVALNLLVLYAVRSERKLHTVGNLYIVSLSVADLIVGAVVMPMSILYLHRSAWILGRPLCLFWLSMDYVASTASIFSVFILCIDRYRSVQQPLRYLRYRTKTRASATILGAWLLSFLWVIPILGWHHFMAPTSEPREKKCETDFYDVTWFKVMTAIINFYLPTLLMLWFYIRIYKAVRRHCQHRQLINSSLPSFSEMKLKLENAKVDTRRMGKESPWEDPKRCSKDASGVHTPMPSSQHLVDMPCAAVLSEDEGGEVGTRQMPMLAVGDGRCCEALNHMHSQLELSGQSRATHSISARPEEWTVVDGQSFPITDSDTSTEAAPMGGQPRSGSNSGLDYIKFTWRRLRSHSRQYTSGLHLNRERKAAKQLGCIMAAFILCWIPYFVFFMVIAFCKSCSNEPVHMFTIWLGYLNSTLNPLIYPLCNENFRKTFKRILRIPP

T1 sequence (P34969 whole entry): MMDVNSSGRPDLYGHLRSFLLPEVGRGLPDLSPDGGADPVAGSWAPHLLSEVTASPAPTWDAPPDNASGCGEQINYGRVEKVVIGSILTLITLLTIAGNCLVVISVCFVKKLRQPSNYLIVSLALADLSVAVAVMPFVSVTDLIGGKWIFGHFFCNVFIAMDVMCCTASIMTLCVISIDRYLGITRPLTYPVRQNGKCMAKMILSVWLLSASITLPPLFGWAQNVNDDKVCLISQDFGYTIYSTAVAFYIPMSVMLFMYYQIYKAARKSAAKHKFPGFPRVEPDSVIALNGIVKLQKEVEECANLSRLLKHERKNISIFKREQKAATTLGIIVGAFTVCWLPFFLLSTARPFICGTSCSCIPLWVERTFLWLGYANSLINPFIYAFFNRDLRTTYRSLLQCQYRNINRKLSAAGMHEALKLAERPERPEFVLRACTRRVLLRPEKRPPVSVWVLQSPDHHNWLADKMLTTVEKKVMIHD

| inhibition [1] | inhibition at 1 µM [2] | inhibition [3] | inhibition at 1 µM [4] | Ki [8] | inhibition at 10 µM [9] | Ki (D(2) dopamine receptor [10]) | Ki (D(2) dopamine receptor [11]) | Ki (D(3) dopamine receptor) | Ki [12] | Ki [13] | Ki [14] | Ki [15] | inhibition (Rattus norvegicus [16]) | inhibition [17] | Structure (SMILES) | pKB (Rattus norvegicus [5]) | pKB (Rattus norvegicus [6]) | Ratio [7] |
| --- | --- | --- | --- | --- | --- | --- | --- | --- | --- | --- | --- | --- | --- | --- | --- | --- | --- | --- |
| 95% | 53% | 69% | 69% | – | – | – | – | – | – | – | – | – | – | – | Cc1ccc(N2C(=O)c3ccc(C(=O)NCCCN4CCN(c5ccccc5OC(C)C)CC4)cc3C2=O)cc1 | – | – | – |
| 90% | – | 64% | – | – | – | – | – | – | – | – | – | – | – | – | Cc1ccc(N2C(=O)c3ccc(C(=O)NC[C@H](O)CN4CCN(c5ccccc5OC(C)C)CC4)cc3C2=O)cc1 | 6.78 | 5.9 | 7.6 |
| 95% | – | 66% | 57% | 169 nM | 53% | 25 nM | 23 nM | 62 nM | 760 nM | 10 nM | – | – | – | – | CC(C)Oc1ccccc1N1CCN(C[C@@H](O)CNC(=O)c2ccc3c(c2)C(=O)N(c2ccc(N(C)C)cc2)C3=O)CC1 | 7.39 | 5.84 | 35.2 |
| 74% | 22% | 62% | 20% | 80 nM | – | 78 nM | 13 nM | 0.28 nM | – | 84 nM | 944 nM | 63 nM | 64% | 7% | CCOc1ccccc1OCCN[C@H](C)Cc1ccc(OC)c(S(N)(=O)=O)c1 [TAMSULOSIN] | 9.33 | 10.76 | – |
| 92% | – | 90% | – | – | – | – | – | – | – | – | – | – | – | – | COc1ccc(N2C(=O)c3ccc(C(=O)NCCCN4CCN(c5ccccc5OC(C)C)CC4)cc3C2=O)cc1 | – | – | – |
| 92% | 76% | 88% | 72% | – | – | – | – | – | – | – | – | – | 66% | 75% | CC(C)Oc1ccccc1N1CCN(CCCNC(=O)c2ccc3c(c2)C(=O)N(c2cccc(F)c2)C3=O)CC1 | – | – | – |
| 95% | 67% | 49% | 81% | – | – | – | – | – | – | – | – | – | – | 69% | CC(C)Oc1ccccc1N1CCN(C[C@@H](O)CNC(=O)c2ccc3c(c2)C(=O)N(c2cccc(F)c2)C3=O)CC1 | 7.81 | 6.47 | 22.6 |
